# From ChEMBL document CHEMBL1139894, “Withanolides with phytotoxic activity from Jaborosa caulescens var. caulescens and J. caulescens var. bipinnatifida 1” (2007)
# Tests used:
# Assay type in all cases: functional
# Lactuca sativa [1] = assay: Phytotoxic activity against Latuca sativa assessed as radicle length elongation at 15 ppm
# Method in brief: (§1)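 Radicle length of treated seedlings was compared with untreated controls and reported as the percentage difference from the control, which is set to zero. Negative values mean inhibition and positive values mean stimulation. Germination and root length were also compared between treated and control seeds using Student's t-test (p < 0.05).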
# Lactuca sativa [2] = assay: Phytotoxic activity against Latuca sativa assessed as radicle length elongation at 150 ppm; method in brief: as §1
# Lactuca sativa [3] = assay: Phytotoxic activity against Latuca sativa assessed as radicle length elongation at 400 ppm; method in brief: as §1
# Avena sativa [4] = assay: Phytotoxic activity against Avena sativa assessed as radicle length elongation at 15 ppm; method in brief: as §1
# Avena sativa [5] = assay: Phytotoxic activity against Avena sativa assessed as radicle length elongation at 150 ppm; method in brief: as §1
# Avena sativa [6] = assay: Phytotoxic activity against Avena sativa assessed as radicle length elongation at 400 ppm; method in brief: as §1
Structure (SMILES),Activity (Lactuca sativa [1]) [%],Activity (Lactuca sativa [2]) [%],Activity (Lactuca sativa [3]) [%],Activity (Avena sativa [4]) [%],Activity (Avena sativa [5]) [%],Activity (Avena sativa [6]) [%]
CCO[C@@]12C[C@H]3[C@@H](C[C@@H](O)[C@@]4(Cl)CC=CC(=O)[C@]34C)[C@@H]3CC[C@@](O)([C@H](C)[C@@H]([C@@H]4OC(=O)C(C)=C4C)O1)[C@]32C [12-O-ETHYLJABOROSALACTONE 42],2.7,-25.7,-65.1,3.5,-11.2,-32.2
CC1=C(C)C(=O)O[C@@H]([C@H]2CO[C@@]3(O)C[C@H]4[C@@H](C[C@H]5O[C@]56CC=CC(=O)[C@]46C)[C@@H]4CC[C@]2(O)[C@]43C)C1 [JABOROSALACTONE],-1.6,-46.2,-58.6,-13.9,2.4,-36.5
CC1=C(C)[C@H]([C@H]2O[C@@]3(O)C[C@H]4[C@@H](C[C@@H](O)[C@@]5(O)CC=CC(=O)[C@]45C)[C@@H]4CC[C@@](O)([C@@H]2C)[C@]43C)OC1=O [JABOROTETROL],-3.9,-5.5,-4,-10.2,2.7,-5.9
CC1=C(C)[C@H]([C@H]2O[C@@]3(O)C[C@H]4[C@@H](C[C@H]5O[C@]56CC=CC(=O)[C@]46C)[C@@H]4CC[C@@](O)([C@@H]2C)[C@]43C)OC1=O [TRECHONOLIDE A],3.7,-8.4,2.5,2.5,-11.7,4
CO[C@@]12C[C@H]3[C@@H](C[C@H]4O[C@]45CC=CC(=O)[C@]35C)[C@@H]3CC[C@@](O)([C@@H]([C@H]4CC(C)=C(C)C(=O)O4)CO1)[C@]32C [12-O-METHYLJABOROSALACTONE 38],-8.7,-22.7,-74.7,15.3,1.5,-24.5
